The test system of one experiment is E. coli 70S ribosomes. As to the kind of experiment: Competition binding assay with BODIPY-labeled erythromycin. The settings on record: ratio of KDapp versus CLM; listed as L-histidyl analogue. The gist of the method: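 E. coli 70S ribosomes (25 nM) preincubated with BODIPY-erythromycin (4 nM) for 30 min at 25°C in 20 mM HEPES-KOH pH 7.5, 50 mM NH₄Cl, 10 mM Mg acetate, 0.05% Tween-20. Test compound was added at 0.1 μM to 1 mM, then incubated 2 h to equilibrium. Fluorescence polarization was read to give apparent KD by competition.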

The subject of experiment [1] is ribosome translating synthetic ORF […]. As to the kind of experiment: Primer extension inhibition. It is filed as biochemical. The note with it: 100 μM antibiotic, with or without mupirocin 50 μM, ORF MFKAFKNIIRTRTL
Experiment [2] deals with cell-free translation of firefly luciferase in E. coli S30 cell extract. It is filed as biochemical. The settings on record: 30 μM inhibitor. The method, boiled down: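 In vitro transcribed firefly luciferase mRNA (100 ng) was translated in E. coli S30 extract at 37°C for 30 min with test compound at 30 μM final. Luciferase activity was read with Steady-Glo substrate. Reactions were run in triplicate; error bars are confidence interval (α = 0.05).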

The record followed here is article PMC6023675 (Journal of molecular biology, 2018).

For `N[C@@H](Cc1c[nH]cn1)C(=O)N[C@H](CO)[C@H](O)c1ccc([N+](=O)[O-])cc1` [His-CAM (1)], the “Affinity for the ribosome relative to CLM (fold higher)” value in the experiment with E. coli 70S ribosomes worked out at 10 fold.

In the case of `C=C[C@]1(C)C[C@@H](OC(=O)CS[C@@H]2C[C@H]3CC[C@@H](C2)N3C)[C@]2(C)[C@H](C)CC[C@]3(CCC(=O)[C@H]32)[C@@H](C)[C@@H]1O` [retapamulin (RET), retapamulin], the “Site of antibiotic-induced translation arrest (toe-printing)” value in experiment [1] is on record as “arrests the ribosome at the start codon”.

As to `O=C(N[C@H](CO)[C@H](O)c1ccc([N+](=O)[O-])cc1)C(Cl)Cl` [CLM, chloramphenicol], in experiment [2], the “Inhibition of firefly luciferase synthesis (in words)” value is listed as “near-complete inhibition”.
